The nature of this data set: Toxicity liver stage against HepG2, at 10uM. The note with it: human, HepG2-A16-CD81EGFP cells; read-out: INHIBITION
The format is cell-based. Also on record: test concentration 10 uM, cell line HepG2-A16-CD81EGFP. Put shortly:
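Uninfected HepG2-A16-CD81EGFP cells, 3 × 10^3 per well, 1536-well, plated on prespotted compound at 10 μM final, parasite-free screening media added to match infected plates; puromycin 10 μM positive, DMSO 0.5% negative; run in parallel with 48 h PbLuc assay at 37 °C, 5% CO2; viability by CellTiter-Glo luminescence, normalized to controls.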
Regarding `CCOC(=O)C1(Cc2cccc(OC)c2)CCN(Cc2ccon2)CC1`, the cytotoxicity at 10 µM was 2.61%.
`c1cncc(-c2nnc([C@H]3CCN(CC4CCCCC4)C3)o2)c1`: the cytotoxicity at 10 µM is -6.72%.
The value for `CC(O)(CNC(=O)c1c(F)cccc1Cl)c1ccco1` (configuration not stated) was 2.22%.
The result for `CN1CCCN(C(=O)c2nc3c(n2C)CCN(c2ncccn2)C3)CC1` reads -9.18%.
The value for `CCNC(=O)c1ccc2ccc(N(CC)CC)n2c1` was 1.67%; that for `CNC(=O)[C@H]1C[C@@H]2CN(c3cc(OC)ncn3)C[C@@H]2N1C(C)C` was -8.84%.
Regarding `Cc1cccc(CO[C@H]2CO[C@@]3(CCN(S(=O)(=O)N(C)C)C3)C2)n1`, the cytotoxicity at 10 µM turned out to be 7.7%.
Turning to `CN(C)S(=O)(=O)N1C[C@@H](OCc2ccccn2)[C@H]2OCCC[C@H]21`, the cytotoxicity at 10 µM is 10.7%.
For the molecule `Cc1cc(-c2cccc(C(=O)O)c2)nc(C2CCN(C(C)C)CC2)n1`, the cytotoxicity at 10 µM is -0.723%.
Regarding `Cn1nccc1CCC(=O)N1CCCC(Cc2cccnc2)C1` (configuration not stated), the cytotoxicity at 10 µM was -3.14%.
The result for `Cc1nc(Nc2ncccn2)cc(C2CCCN2CC(C)C)n1` (configuration not stated) reads 7.02%.
In the case of `O=c1c(Cc2ccccc2)c(O)ccn1CCc1ccccc1`, the cytotoxicity at 10 µM was 10.3%.
The value for `CC(C)c1noc(C[S+]([O-])CC(=O)Nc2cc(F)ccc2F)n1` (configuration not stated) was 8.15%; that for `CC(O)CN(C(=O)NC1CC1)C(C)C` (configuration not stated) was 13.1%.
The result for `CC(C)(C)c1nc(CN2CCC(N3CCCCC3)CC2)no1` reads -0.48%.
Turning to `Cc1cccc(C(C)C)c1NC(=O)NCCN(C(C)C)C(C)C`, the cytotoxicity at 10 µM was -8.98%.
With `CC(c1nc(C2CC2)no1)N1CCc2c(ncn2C)C1` (configuration not stated), the cytotoxicity at 10 µM was found to be 1.09%.
The result for `O=C(c1cnc(NCc2cccnc2)c(Cl)c1)N1CCCCC1` reads 8.89%; that for `O=C1OCCCN1Cc1nc(-c2ccc(N3CCCCC3)cc2)no1`, 7.04%.
Regarding `Cc1nc(CCCNC(=O)Nc2cc(F)cc(F)c2)n[nH]1`, the cytotoxicity at 10 µM was -8.39%.
The value for `COc1ccnc(N2CCN(Cc3ncc(-c4ccccc4)o3)CC2)n1` was -10.2%; that for `CCc1cc(CNC(=O)N(C2CC2)C(C)c2ccco2)[nH]n1` (configuration not stated) was 4.18%; that for `O=C(CCn1cccn1)NCC(c1cccs1)N1CCOCC1` (configuration not stated) was -2.49%.
With `COc1ccc(CNC(C)c2ccc(Cl)cc2)c(OC)c1OC` (configuration not stated), the cytotoxicity at 10 µM was 7.74%.
For the molecule `CCc1nc(NS(=O)(=O)c2ccc(F)cc2Cl)no1`, the cytotoxicity at 10 µM came to 0.528%.
The value for `CCc1noc(CN(C)C(=O)c2ccnc(OC3CCC3)c2)n1` was 4.86%; that for `COCCOCC(=O)Nc1ccc(F)cc1C` was 12.8%.
The value for `Cc1cnn(C2CCN(Cc3ccccc3)C2)c1N` (configuration not stated) was -3.76%.
The result for `COC1CCCN(C(=O)NCCCF)C1` (configuration not stated) reads 0.215%; that for `NC(=O)NC(=O)CCSc1ccccc1Cl`, 11.8%; that for `CC(NC(=O)N1CCC(CO)CC1)c1csc2ccccc12` (configuration not stated), -5.4%.
For the molecule `Cc1ccc(S(=O)(=O)NC(=O)CCOCC(C)C)s1`, the cytotoxicity at 10 µM was -5.36%.
The value for `COCCNC(=O)c1ccc2c(=O)n3c(nc2c1)CCCCCC3` was -46.3%.
The result for `Cc1ccc(C(C)N(C)CCS(=O)(=O)CCC(N)=O)cc1` (configuration not stated) reads -52.5%; that for `CC(=O)N1CCCN(C2CCCCc3ccccc32)CC1` (configuration not stated), -48.6%.
The result for `CCOc1ccc(CN(CCC#N)CCN2CCOCC2)cc1OC` reads -9.98%.
On to `O=C(CCc1ccsc1)NS(=O)(=O)Cc1ccon1`, for which the cytotoxicity at 10 µM is -12.6%.
The value for `CN(CC(=O)N(C)C1CCCCC1)Cc1nc2c(cnn2C)c(=O)[nH]1` was 9.12%.
The value for `Cc1c(C(=O)NCC(C)C)nnn1-c1cccc2c1CCN(C)C2` was -7.69%; that for `O=C(c1cscn1)N1CC[C@H]2[C@@H]1CCC(=O)N2c1ccccc1` was -68.8%.
The value for `Cc1ccoc1C(=O)N1C[C@@H](OCC2CC2)[C@H]2OCCC[C@H]21` was 5.86%.
For `Cc1[nH]c2ccccc2c1-c1ccnc(N[C@H](CO)CC(C)C)n1`, the cytotoxicity at 10 µM turned out to be 0.97%.
The result for `CC(C)S(=O)(=O)NCc1cccnc1Oc1ccc(F)cc1F` reads 5.98%; that for `CNC(=O)c1cn2cc(-c3cccc(Cl)c3)n(CC3CC3)c(=O)c2n1`, -37.4%.
The value for `OC1(CN2CCCC2)COCCN(c2ncnc3[nH]cnc23)C1` (configuration not stated) was 0.458%; that for `CC(C)C(C(=O)N1CCC2(CC1)CN(C)C(=O)O2)c1ccccc1` (configuration not stated) was -53.6%; that for `Cc1csc2c(N3CCC(NCCCC4CCOC4)CC3)ncnc12` (configuration not stated) was 3.3%.
The value for `Cc1nccn1CCN1C(=O)CC2(CCCC2)CC1=O` was -2.11%.
For `c1ccc(-c2ncn(CCCN3CCOCC3)c2-c2ccncc2)cc1`, the cytotoxicity at 10 µM was -7.64%.
Turning to `Cc1[nH]c2ccc(CNc3cc(C(=O)NC(C)C)ccn3)cc2c1C`, the cytotoxicity at 10 µM worked out at 16.2%.
The value for `Cc1n[nH]c(CCC(=O)N2CCOC(Cc3ccc(F)cc3)C2)c1C` (configuration not stated) was -40.4%; that for `CCN(CC)C(=O)Cn1cc(C(=O)NCCCc2scnc2C)nn1` was -7.38%; that for `COc1c(C)cnc(CN2CCCCC2CCN2CCOCC2)c1C` (configuration not stated) was -4.27%.
The value for `CNC(=O)[C@@H]1C[C@@H](N)CN1Cc1ccc2cccc(OC)c2n1` was 0.719%.
Regarding `CCc1csc(CNc2cc(C)nc(-c3cccnc3)n2)n1`, the cytotoxicity at 10 µM turned out to be 4.83%.
The value for `CC(=O)Nc1ccc(CNC(=O)CNCc2sc(C)nc2C)cc1` was 6.95%.
The result for `Cc1nnsc1CN(C)Cc1ccc(C(=O)Nc2sccc2C#N)cc1` reads 4.06%; that for `Cc1cccc(C(C(=O)NCc2nc(-c3ncccn3)no2)N(C)C)c1` (configuration not stated), -1.57%; that for `Cc1nc[nH]c1-c1nccn1CCN1CCOC1=O`, -5.58%.
The result for `COc1ccc2nc(CCNC(=O)c3cc(CC(C)C)no3)[nH]c2c1` reads 0.808%; that for `CCCNC(=O)c1ccc(S(=O)(=O)NC2(COC)CCCC2)cc1`, -49.9%; that for `CC(=O)NCc1nnc2n1CCN(c1ncnc3c1CCC3)CC2`, 13%.
Consider `CN1CCCC1c1ccc(C(=O)Nc2c3c(nn2C)CCC3)s1` (configuration not stated), for which the cytotoxicity at 10 µM is -7.3%.
The value for `CSCCNc1ccc(C(=O)N(C)Cc2ccc3ccccc3n2)cn1` was 9.65%; that for `CSc1nccc(N2C[C@@H](CN3CCCCC3)[C@@H](CO)C2)n1` was -3.59%; that for `Cc1ccc(C)c(C(=O)Nc2ccc(OC3CCN(C)CC3)cc2)c1` was 8.97%.
In the case of `COc1cccc(Cc2nc3c([nH]2)CC(C)(C)CNC3=O)c1OC`, the cytotoxicity at 10 µM is -2.88%.
The result for `CNC(=O)c1[nH]nc2c1CN(c1cc(C3CCCNC3)nc(C)n1)CC2` (configuration not stated) reads -51.8%; that for `CCc1nc(N)sc1C(=O)N1CCCC(CCc2ccccc2C)C1` (configuration not stated), 6.46%; that for `Fc1ccccc1-c1noc2c1CN(CC1CC1)CC2`, -15.4%.
The result for `COC(=O)c1ccc(CNCc2ccn(C)n2)cc1` reads -2.64%; that for `Cn1cc(C2CCCN2Cc2csc(C(C)(C)C)n2)cn1` (configuration not stated), -4.87%; that for `CC(C)c1n[nH]c(C(=O)Nc2cc[nH]n2)c1Br`, -9.73%.
The result for `Cc1cnn(CC(C)NCc2ccc(S(C)(=O)=O)cc2)c1` (configuration not stated) reads 4.62%.
For the molecule `CCN1CCN(CC(O)c2ccc(OC(F)(F)F)cc2)CC1` (configuration not stated), the cytotoxicity at 10 µM was -4.47%.
Turning to `Nc1nc(C(=O)NCC2CCC3(CCNCC3)CO2)cs1` (configuration not stated), the cytotoxicity at 10 µM amounted to 21%.
As to `Cn1cc(CNC2CCc3c(ccc(=O)n3Cc3cccnc3)C2)cn1` (configuration not stated), the cytotoxicity at 10 µM was -108%.
The value for `Cc1ccc(CN2CCOC3(CCN(C(=O)C4CC=CC4)CC3)C2)cc1` was 15.5%; that for `CN(C)C(=O)C1CCC2(CCN(Cc3cnn(C)c3)CC2)C1` (configuration not stated) was 5.01%; that for `COCCN1CCC2(CC1)CC(NC(=O)C(C)C)c1ccccc1O2` (configuration not stated) was 3.82%.
The value for `COCCN1C(=O)C2(CCN(CC3CC3)CC2)c2ccccc21` was -115%; that for `c1cnc(N2CCCC3(CCN(CC4CCC4)C3)C2)nc1` (configuration not stated) was -82.8%; that for `O=C(c1cccnc1)N1CCN2C[C@H](Oc3cncnc3)C[C@H]2C1` was 8.1%.
The value for `c1ccc(O[C@@H]2CC[C@H]3[C@H]2OCCN3CC2CCOCC2)nc1` was -1.02%; that for `CC(C)OCCCN(CC(=O)N1CCNCC1)C(=O)c1ccc(F)cc1` was 8.85%.
For the molecule `O=S(=O)(c1ccccc1)N1CCC2(CCCN2Cc2cccnc2)C1` (configuration not stated), the cytotoxicity at 10 µM was -73.5%.
The result for `CNCC(=O)N1CCC(c2ccnc(Nc3ccc(C)cn3)n2)C1` (configuration not stated) reads -2.29%.
The result for `COCCN1CCO[C@H]2CCN(C(=O)c3ccnnc3)CC[C@@H]21` reads 0.196%.
The value for `CNC(=O)C1Cn2ccnc2C2(CCN(Cc3nccs3)CC2)O1` (configuration not stated) was -67.2%; that for `CNC(=O)CC1CC2(CCN(c3ncccn3)CC2)c2ccccc21` (configuration not stated) was 11.6%.
`Cc1nc(CN2CCc3ncnc(C)c3CC2)cs1`: the cytotoxicity at 10 µM is -1.8%.
The value for `O=C(C1CC1)N1CCc2ccccc2C12CCNCC2` was 5.35%.
The result for `Cc1nc(C2(O)CCCNCC2)sc1CCOc1ccccc1Cl` (configuration not stated) reads -28.1%; that for `COCCN1CCCn2cnc(CNC3CCCC3)c2C1`, 4.92%.
For `Cc1ccccc1C(=O)N1C[C@@H]2C(CN(C)CCc3ccccn3)[C@@H]2C1` (some centres not stated), the cytotoxicity at 10 µM was -54.9%.
The value for `Cc1ccnn1CCC(=O)N1C[C@@H]2CC[C@H]1CN(CC(=O)N(C)C)C2` was 8.42%.
The value for `Oc1coc2cc(OC[C@@H]3CCCN4CCCC[C@H]34)ccc12` was 1.96%.

The values are drawn from ChEMBL document CHEMBL4513216, “Probing the Open Global Health Chemical Diversity Library for Multistage-Active Starting Points for Next-Generation Antimalarials” (ACS Infect Dis, 2020).
